Measured values: ChEMBL document CHEMBL5038575, “Novel Functionalized Cannabinoid Receptor Probes: Development of Exceptionally Potent Agonists” (J Med Chem, 2021)
Activity calls are given as the source filed them. No cut-off for these calls is given here.

Columns and labels:
[1] = molecular target: Cannabinoid receptor 1 (Rattus norvegicus) (UniProt P20272); test: Displacement of [3H]CP55940 from rat brain membrane CB1 assessed as reduction in maximum binding capacity at 4 nM incubated for 1 hr by TopCount scintillation counting method relative to control; assay type: cell membranes
How it was run: (§1)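 Wash-resistant binding. […] Saturation binding used 25 μg protein, [³H]CP-55,940 at 0.5–23.8 nM and 4 μM unlabeled CP-55,940 for nonspecific binding, 1 h at 30 °C. Samples were filtered and counted by scintillation. Bmax came from one-site fits; % reduction was taken versus untreated control.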

Cannabinoid receptor 2 [2] = molecular target: T1, Cannabinoid receptor 2 (Homo sapiens, UniProt P34972); test: Displacement of [3H]CP55940 from CB2 (unknown origin) assessed as reduction in maximum binding capacity at 4 nM incubated for 1 hr by TopCount scintillation counting method relative to control; how it was run: as §1
Cannabinoid receptor 1 [3] = molecular target: Cannabinoid receptor 1 (Rattus norvegicus, UniProt P20272); test: Displacement of [3H]CP55940 from rat brain membrane CB1 receptor assessed as inhibition constant incubated for 1 hr by TopCount scintillation counting method; assay type: cell membranes
How it was run: (§2)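 Competition binding against [³H]CP-55,940. CB1 from rat brain membranes; CB2 from membranes of HEK293 cells expressing mouse or human CB2. IC50 obtained by nonlinear regression and converted to Ki. Three independent experiments in triplicate; mean with SEM.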

Cannabinoid receptor 2 [4] = molecular target: T1, Cannabinoid receptor 2; test: Displacement of [3H]CP55940 from human CB2 expressed in HEK293 cell membrane assessed as inhibition constant incubated for 1 hr by TopCount scintillation counting method; assay type: cell membranes; how it was run: as §2
Cannabinoid receptor 2 [5] = molecular target: T1, Cannabinoid receptor 2; test: Agonist activity at 3xHA tagged human CB2 receptor expressed in CHO-K1 cells assessed as reduction in forskolin-stimulated cAMP accumulation by measuring maximal efficacy incubated for 30 mins by cAMP assay relative to CP-55940; assay type: functional, cell-based; details: filed as agonist
How it was run: (§3)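 CHO-K1 cells stably expressing 3xHA-tagged CB1 or CB2, plated at 4000 cells/well in Opti-MEM with 1% FBS for 3 h at 37 °C. Cells cotreated with 25 μM RO-20-1724, 20 μM forskolin and agonist for 30 min at 37 °C, then lysed. cAMP read by HTRF (665/620 nm) after 1 h at room temperature in the dark. Data normalized to vehicle and 100 nM CP-55,940; three-parameter nonlinear regression; ≥4 experiments in duplicate.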

Cannabinoid receptor 2 [6] = molecular target: T1, Cannabinoid receptor 2; test: Agonist activity at 3xHA tagged human CB2 receptor expressed in CHO-K1 cells assessed as reduction in forskolin-stimulated cAMP accumulation incubated for 30 mins by cAMP assay; assay type: functional, cell-based
Cannabinoid receptor 2 [7] = molecular target: Cannabinoid receptor 2 (Mus musculus, UniProt P47936); test: Displacement of [3H]CP55940 from mouse CB2 expressed in HEK293 cell membrane assessed as inhibition constant incubated for 1 hr by TopCount scintillation counting method; assay type: cell membranes; how it was run: as §2
Cannabinoid receptor 1 [8] = molecular target: T2, Cannabinoid receptor 1 (Homo sapiens, UniProt P21554); test: Agonist activity at 3xHA tagged human CB1 receptor expressed in CHO-K1 cells assessed as reduction in forskolin-stimulated cAMP accumulation incubated for 30 mins by cAMP assay; assay type: functional, cell-based
Cannabinoid receptor 1 [9] = molecular target: T2, Cannabinoid receptor 1; test: Agonist activity at 3xHA tagged human CB1 receptor expressed in CHO-K1 cells assessed as reduction in forskolin-stimulated cAMP accumulation by measuring maximal efficacy incubated for 30 mins by cAMP assay relative to CP-55940; assay type: functional, cell-based; details: filed as agonist; how it was run: as §3
Mus musculus [10] = test: Antinociceptive activity in CD-1 mouse model of thermal-induced nociception assessed as maximum efficacy causing increase in tail withdrawal latency administered intraperitonially for 6 hrs by tail flick test; assay type: functional, organism-based; details: dose 0.03-1 mg/kg
How it was run: (§4)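 Male CD-1 mice, 25–30 g, n = 6/dose, each used once. Drug was dissolved in 2% DMSO, 4% Tween 80 and 4% propylene glycol, then diluted with saline, and given ip at 10 mL/kg. Tail immersed in a 52 °C water bath; latency recorded at baseline and at 20, 60, 180 and 360 min after injection. Results expressed as % maximum possible effect; ED50 given with 95% CI.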

Mus musculus [11] = test: Induction of hypothermia in C57BL/6 mouse assessed as reduction in body temperature at 0.1 mg/kg, ip measured after 24 hrs; assay type: toxicity, organism-based; details: in vivo
[12] = molecular target: Cannabinoid receptor 1 (Rattus norvegicus) (UniProt P20272); test: Displacement of [3H]CP55940 from rat brain membrane CB1 assessed as reduction in maximum binding capacity at 4 nM incubated for 1 hr followed by compound washout and measured after 60 to 180 mins by TopCount scintillation counting method; assay type: cell membranes; details: filed as agonist
[13] = Toxicity in C57BL/6 mouse assessed as reduction in locomotion at 0.1 to 1 mg/kg, ip measured after 20 mins; assay type: organism-based; details: in vivo, dose 0.1-1 mg/kg
How it was run: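 C57BL/6 mice, n = 6–7/treatment, given ip drug in 2% DMSO/1% Tween 80/saline at 0.1–1.0 mg/kg. Habituated to the apparatus in the morning. Placed in an infrared beam activity monitor 20 min after injection; ambulatory and horizontal counts recorded over 10 min.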

Mus musculus [14] = test: Antinociceptive activity in CD-1 mouse model of thermal-induced nociception assessed as maximum efficacy causing increase in tail withdrawal latency at 0.03 mg/kg, ip measured 60 mins post-injection by tail flick test; assay type: functional, organism-based; how it was run: as §4
[15] = Toxicity in […] mouse assessed as reduction in gastrointestinal motility by measuring colonic expulsion at 0.1 mg/kg, ip measured after 20 to 220 mins; assay type: organism-based; details: in vivo, time 20-220 min
How it was run: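 Mice, n = 6–7/treatment, given vehicle (DMSO/Tween 80/saline 2:1:17) or 0.1 mg/kg ip. At 20, 120 and 220 min, under light isoflurane, a 2.5 mm glass bead was inserted 2 cm into the rectum. Time to bead expulsion was recorded.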

Mus musculus [16] = test: Antinociceptive activity in CD-1 mouse model of thermal-induced nociception assessed as maximum efficacy causing increase in tail withdrawal latency at 0.03 to 1 mg/kg, ip measured 20 mins post-injection by tail flick test; assay type: functional, organism-based; details: dose 0.03-1 mg/kg; how it was run: as §4
Mus musculus [17] = test: Antinociceptive activity in CD-1 mouse model of thermal-induced nociception assessed as increase in tail withdrawal latency administered intraperitonially for 6 hrs by tail flick test; assay type: functional; details: CD-1, ip; how it was run: as §4

Chain of Cannabinoid receptor 2 (Mus musculus, UniProt P47936) (P47936 whole entry): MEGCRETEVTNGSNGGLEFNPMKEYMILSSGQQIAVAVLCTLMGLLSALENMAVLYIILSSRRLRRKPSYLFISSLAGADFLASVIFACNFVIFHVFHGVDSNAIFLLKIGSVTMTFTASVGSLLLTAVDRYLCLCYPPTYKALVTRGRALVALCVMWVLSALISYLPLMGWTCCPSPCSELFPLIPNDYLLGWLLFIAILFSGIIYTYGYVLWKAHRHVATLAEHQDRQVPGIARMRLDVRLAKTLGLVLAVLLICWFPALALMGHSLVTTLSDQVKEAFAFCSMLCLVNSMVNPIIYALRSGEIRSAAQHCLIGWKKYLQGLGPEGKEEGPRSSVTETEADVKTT
Chain of Cannabinoid receptor 1 (Rattus norvegicus, UniProt P20272) (P20272 whole entry): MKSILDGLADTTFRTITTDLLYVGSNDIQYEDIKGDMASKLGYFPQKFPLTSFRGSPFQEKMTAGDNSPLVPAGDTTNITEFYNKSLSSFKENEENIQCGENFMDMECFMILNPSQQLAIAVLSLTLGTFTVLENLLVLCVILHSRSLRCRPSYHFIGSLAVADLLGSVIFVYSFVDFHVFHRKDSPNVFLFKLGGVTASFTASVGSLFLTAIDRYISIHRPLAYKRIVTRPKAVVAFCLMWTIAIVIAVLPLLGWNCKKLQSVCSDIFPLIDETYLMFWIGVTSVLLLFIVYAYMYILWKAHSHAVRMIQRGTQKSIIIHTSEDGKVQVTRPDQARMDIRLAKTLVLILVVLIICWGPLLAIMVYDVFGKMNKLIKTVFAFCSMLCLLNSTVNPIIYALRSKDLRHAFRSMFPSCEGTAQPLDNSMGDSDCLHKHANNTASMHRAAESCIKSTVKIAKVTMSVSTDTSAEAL
Chain of Cannabinoid receptor 1 (Rattus norvegicus) (P20272 whole entry): as above
T1 sequence (P34972 whole entry): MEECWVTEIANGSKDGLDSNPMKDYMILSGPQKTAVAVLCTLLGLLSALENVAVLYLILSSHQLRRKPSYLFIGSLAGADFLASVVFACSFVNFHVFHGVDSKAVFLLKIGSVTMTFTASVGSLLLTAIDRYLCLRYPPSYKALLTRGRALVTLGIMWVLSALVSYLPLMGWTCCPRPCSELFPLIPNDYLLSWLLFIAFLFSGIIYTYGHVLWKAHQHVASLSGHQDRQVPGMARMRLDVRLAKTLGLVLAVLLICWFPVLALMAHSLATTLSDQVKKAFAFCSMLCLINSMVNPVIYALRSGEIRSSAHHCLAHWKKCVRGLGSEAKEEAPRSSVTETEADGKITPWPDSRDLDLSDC
T2 sequence (P21554 whole entry): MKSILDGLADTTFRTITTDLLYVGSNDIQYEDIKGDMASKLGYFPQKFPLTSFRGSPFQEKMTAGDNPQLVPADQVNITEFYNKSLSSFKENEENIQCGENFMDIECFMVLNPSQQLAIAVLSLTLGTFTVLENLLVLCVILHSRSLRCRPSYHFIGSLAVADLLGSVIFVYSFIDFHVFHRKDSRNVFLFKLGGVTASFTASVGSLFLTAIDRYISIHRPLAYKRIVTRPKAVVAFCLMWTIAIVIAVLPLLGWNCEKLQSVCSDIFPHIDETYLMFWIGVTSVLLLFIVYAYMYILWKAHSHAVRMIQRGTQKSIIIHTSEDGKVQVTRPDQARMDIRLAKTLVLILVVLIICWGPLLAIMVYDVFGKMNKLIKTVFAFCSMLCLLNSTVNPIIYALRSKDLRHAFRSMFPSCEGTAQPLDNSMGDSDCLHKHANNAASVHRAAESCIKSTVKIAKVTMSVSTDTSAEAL

Structure (SMILES)	Ki (Cannabinoid receptor 1 [3]) [nM]	Ki (Cannabinoid receptor 2 [4]) [nM]	Bmax ([1]; filed as agonist) [%]	Emax (Cannabinoid receptor 2 [5]) [%]	Bmax (Cannabinoid receptor 2 [2]) [%]	EC50 (Cannabinoid receptor 2 [6]) [nM]	Ki (Cannabinoid receptor 2 [7]) [nM]	EC50 (Cannabinoid receptor 1 [8]) [nM]	Emax (Cannabinoid receptor 1 [9]) [%]	Bmax (Cannabinoid receptor 2 [2]; filed as agonist) [%]	other results
CCCCCCC(C)(C)c1cc(O)c2c(c1)OC(C)(C)[C@@H]1CC[C@@H](CO)C[C@@H]21	3	2.1									Activity [1]: inactive; Activity (Cannabinoid receptor 2 [2]): inactive
CC1(C)Oc2cc(C3(CCCCCCCN=C=S)CCCC3)cc(O)c2[C@@H]2C[C@H](CO)CC[C@H]21	0.4	1	51	74	19	0.39	1.1	0.43	105		
CC1(C)Oc2cc(C3(CCCCCCCC#N)CCCC3)cc(O)c2[C@@H]2C[C@H](CN=C=S)CC[C@H]21	0.4	0.6					1.9				Activity [1]: inactive; Activity (Cannabinoid receptor 2 [2]): inactive
CC(C)(CCCCCCC#N)c1cc(O)c2c(c1)OC(C)(C)[C@@H]1CC[C@@H](CO)C[C@@H]21	0.4	0.4	76	70		0.38	0.8	0.088	103	60	Activity (Mus musculus [10]): Dose-Dependent Effect; Activity (Mus musculus [11]): Toxic; Activity [12]: Active; Activity [13]: Toxic; Activity (Mus musculus [14]): inactive; Activity [15]: Toxic; Activity (Mus musculus [16]): Active; ED50 (Mus musculus [17]): 0.12 mg/kg
CC1(C)Oc2cc(C3(CCCCCCN=C=S)CCCC3)cc(O)c2[C@@H]2C[C@H](CO)CC[C@H]21	1.1	1.3		57	34	2.7	0.9	0.52	104		Bmax [1]: 39%
CC1(C)Oc2cc(C3(CCCCCCN=[N+]=[N-])CCCC3)cc(O)c2[C@@H]2C[C@H](CO)CC[C@H]21	0.4	0.8	87				0.8			65	
CC1(C)Oc2cc(C3(CCCCCCC#N)CCCC3)cc(O)c2[C@@H]2C[C@H](CO)CC[C@H]21	0.8	1.4	68	61		0.96	1	0.31	112	45	
CC1(C)Oc2cc(C3(CCCCCCCC#N)CCCC3)cc(O)c2[C@@H]2C[C@H](CN=[N+]=[N-])CC[C@H]21	0.3	0.3					1.4				Activity [1]: inactive; Activity (Cannabinoid receptor 2 [2]): inactive
CC1(C)Oc2cc(C3(CCCCCCCN=[N+]=[N-])CCCC3)cc(O)c2[C@@H]2C[C@H](CO)CC[C@H]21	0.5	1.5	48		37		1.6				
CC(C)(CCCCCCN=[N+]=[N-])c1cc(O)c2c(c1)OC(C)(C)[C@@H]1CC[C@@H](CO)C[C@@H]21	0.41	1.4	75	72		0.77	0.8	0.098	99	63	
CC1(C)Oc2cc(C3(CCCCCCCN=C=S)CCCC3)cc(O)c2[C@@H]2C[C@H](CN=C=S)CC[C@H]21	37.6	4.2			15		14.6				Bmax [1]: 37%
CC1(C)Oc2cc(C3(CCCCCCCC#N)CCCC3)cc(O)c2[C@@H]2C[C@H](CO)CC[C@H]21	0.5	0.4	60				0.9			40	
CC1(C)Oc2cc(C3(CCCCCCCN=[N+]=[N-])CCCC3)cc(O)c2[C@@H]2C[C@H](CN=[N+]=[N-])CC[C@H]21	0.7	1.5			21		1.2				Bmax [1]: 28%
CC(C)(CCCCCCN=C=S)c1cc(O)c2c(c1)OC(C)(C)[C@@H]1CC[C@@H](CO)C[C@@H]21	0.39	3.15	65	107		5.5	0.8	5.8	96	75	
